In ChEMBL document CHEMBL1147067, “Inhibitors of metabolism rescue cell death in Huntington's disease models” (Proc Natl Acad Sci U S A, 2007):
Calls of active or inactive are those of the source. The calls are words filed in the database; no cut-off is given here.

What was measured:
[1] = species: Rattus norvegicus; assay: Activation of AKT in rat striatal neuronal N548 mutant cells at 50 uM by Western blotting
Procedure, shortened: (§1)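 N548 mutant htt-expressing striatal cells were treated with compound or vehicle (0.1% DMSO) in serum-deprived medium (0.5% FCS, 39°C) or in 10% serum medium. Lysates were Western blotted with phospho-specific antibodies against AKT Ser473, AKT Thr308 and ERK Thr202/Tyr204. Total AKT, total ERK and tubulin served as controls. The concentration series was read at 8 h.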

[2] = species: Rattus norvegicus; assay: Activation of ERK in […] rat striatal neuronal N548 mutant cells at 10 uM after 6 hrs by Western blotting; conditions: 50 uM, in the assay text read “50 uM” for “10 uM”
Procedure, shortened: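 N548 mutant htt-expressing striatal cells were exposed to compound or vehicle (0.1% DMSO) in serum-deprived medium (0.5% FCS, 39°C). Lysates were analysed by Western blotting with a phospho-specific antibody against threonine 202/tyrosine 204 ERK. Total ERK and tubulin served as controls.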

[3] = tested on: Drosophila; assay: Cell death rescue of neuronal cells in drosophila Huntington's disease model; assay type: functional, organism-based
Procedure, shortened: (§2)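 Flies of Drosophila HD strain 8534, which express human htt 1–170 with 120Q in the eye, were fed compound mixed into food (renewed every 2 days) or vehicle (0.1% DMSO) at 25°C. Rhabdomeres per ommatidium were counted by the pseudopupil technique at 9 days post-eclosion, blinded, with equal numbers of males and females. 8–10 flies per treatment, 35 ommatidia each; Student's t test.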

[4] = Toxicity in rat striatal neuronal N548 mutant cells; conditions: read-out: TC50 (the source's name)
[5] = Cell death rescue in rat striatal neuron N548 mutant cells relative to rotenone; assay type: functional
[6] = Cell death rescue in rat striatal neuron N548 mutant cells; assay type: functional
[7] = tested on: Caenorhabditis elegans; assay: Toxicity in Caenorhabditis elegans Huntington's disease model; assay type: organism-based; conditions: for TC50: caenorhabditis elegans, in vivo
[8] = tested on: Drosophila; assay: Toxicity in drosophila Huntington's disease model; assay type: organism-based; conditions: in vivo
[9] = tested on: Caenorhabditis elegans; assay: Cell death rescue of ASH neuronal cells in Caenorhabditis elegans Huntington's disease model; assay type: functional, organism-based
Procedure, shortened: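 pqe-1;Htn-Q150 C. elegans L1 larvae, which express human htt 1–171 with 150Q in ASH neurons, were kept at 15°C in liquid S medium with E. coli OP50 and compound or DMSO (1.5%). A starvation variant used L1-arrested larvae without food at 25°C. ASH survival was scored as GFP fluorescence in live animals, 100 neurons in more than 50 animals per treatment per time point.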

[10] = species: Rattus norvegicus; assay: Cell death rescue in rat striatal neuronal N548 mutant cells at 10 uM after 2 days by calcein acetoxymethyl ester assay in presence of LY-294002; assay type: functional
[11] = species: Rattus norvegicus; assay: Cell death rescue in rat striatal neuronal N548 mutant cells at 10 uM after 2 days by calcein acetoxymethyl ester assay in presence of U0126; assay type: functional
[12] = species: Rattus norvegicus; assay: Cell death rescue in rat striatal neuronal N548 mutant cells by calcein acetoxymethyl ester assay; assay type: functional
Procedure, shortened: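 N548 mutant cells in serum-deprived medium (0.5% FCS, 39°C) were treated across a dose range. Viability was read by calcein acetoxymethyl ester fluorescence and expressed as fold increase over DMSO-treated cells. Triplicate wells, mean ± SD.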

[13] = species: Rattus norvegicus; assay: Cell death rescue in rat striatal neuronal N548 mutant cells analysed every day for 7 days at 10 uM by trypan blue dye-exclusion assay; assay type: functional
Procedure, shortened: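 Death was induced in N548 mutant cells by switching to 0.5% FCS medium at 39°C, with compound or DMSO present. Viability was measured daily for 7 days by automated trypan blue (0.4%) dye exclusion, counting at least 200 cells per sample and reporting % trypan blue-negative cells. Two independent experiments were run, each in duplicate.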

[14] = Decrease in htt expression in rat striatal neuron N548 mutant cells assessed as visible htt aggregation after 12 hrs by Western blotting; assay type: functional; set-up: scale not given: the % may be the effect or the level left
[15] = tested on: Drosophila; assay: Decrease in rhabdomere degeneration in Drosophila photoreceptor assessed as number of rhabdomeres per ommatidium at day 9; assay type: functional, organism-based; procedure, shortened: as §2
[16] = species: Rattus norvegicus; assay: Suppression of cell death in rat striatal neuronal N548 mutant cells assessed as suppression of caspase 3 activation by Western blotting; assay type: functional
Procedure, shortened: (§3)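 Serum-deprived N548 mutant cells (0.5% FCS, 39°C) were treated with compound or DMSO. Cleaved active caspase 3 and caspase 7 fragments were detected by Western blotting, with tubulin as loading control.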

[17] = species: Rattus norvegicus; assay: Suppression of cell death in rat striatal neuronal N548 mutant cells assessed as suppression of caspase 7 activation by Western blotting; assay type: functional; procedure, shortened: as §3
[18] = species: Rattus norvegicus; assay: Decrease in ATP levels in rat striatal neuronal N548 mutant cells after 8 hrs in serum-deprived medium by luminescence-based assay in presence of glucose; assay type: functional
Procedure, shortened: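 N548 mutant cells were plated at 10^5 cells per 60-mm dish, treated, and after 8 h in serum-deprived medium were lysed. Total ATP was measured by luciferase luminescence (12 s integration), normalized to cell number, and expressed relative to untreated cells at 0 h (100%). Triplicate, mean ± SD.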

[19] = species: Rattus norvegicus; assay: Activation of ERK in rat striatal neuronal N548 mutant cells at 10 uM by Western blotting; procedure, shortened: as §1
[20] = species: Rattus norvegicus; assay: Activation of AKT in rat striatal neuronal N548 mutant cells at 10 uM by Western blotting; procedure, shortened: as §1
[21] = molecular target: Tyrosine-protein kinase JAK2 (Rattus norvegicus) (UniProt Q62689); assay: Activation of JAK2 in rat striatal neuronal N548 mutant cells
Chain of Tyrosine-protein kinase JAK2 (Rattus norvegicus) (Q62689 whole entry): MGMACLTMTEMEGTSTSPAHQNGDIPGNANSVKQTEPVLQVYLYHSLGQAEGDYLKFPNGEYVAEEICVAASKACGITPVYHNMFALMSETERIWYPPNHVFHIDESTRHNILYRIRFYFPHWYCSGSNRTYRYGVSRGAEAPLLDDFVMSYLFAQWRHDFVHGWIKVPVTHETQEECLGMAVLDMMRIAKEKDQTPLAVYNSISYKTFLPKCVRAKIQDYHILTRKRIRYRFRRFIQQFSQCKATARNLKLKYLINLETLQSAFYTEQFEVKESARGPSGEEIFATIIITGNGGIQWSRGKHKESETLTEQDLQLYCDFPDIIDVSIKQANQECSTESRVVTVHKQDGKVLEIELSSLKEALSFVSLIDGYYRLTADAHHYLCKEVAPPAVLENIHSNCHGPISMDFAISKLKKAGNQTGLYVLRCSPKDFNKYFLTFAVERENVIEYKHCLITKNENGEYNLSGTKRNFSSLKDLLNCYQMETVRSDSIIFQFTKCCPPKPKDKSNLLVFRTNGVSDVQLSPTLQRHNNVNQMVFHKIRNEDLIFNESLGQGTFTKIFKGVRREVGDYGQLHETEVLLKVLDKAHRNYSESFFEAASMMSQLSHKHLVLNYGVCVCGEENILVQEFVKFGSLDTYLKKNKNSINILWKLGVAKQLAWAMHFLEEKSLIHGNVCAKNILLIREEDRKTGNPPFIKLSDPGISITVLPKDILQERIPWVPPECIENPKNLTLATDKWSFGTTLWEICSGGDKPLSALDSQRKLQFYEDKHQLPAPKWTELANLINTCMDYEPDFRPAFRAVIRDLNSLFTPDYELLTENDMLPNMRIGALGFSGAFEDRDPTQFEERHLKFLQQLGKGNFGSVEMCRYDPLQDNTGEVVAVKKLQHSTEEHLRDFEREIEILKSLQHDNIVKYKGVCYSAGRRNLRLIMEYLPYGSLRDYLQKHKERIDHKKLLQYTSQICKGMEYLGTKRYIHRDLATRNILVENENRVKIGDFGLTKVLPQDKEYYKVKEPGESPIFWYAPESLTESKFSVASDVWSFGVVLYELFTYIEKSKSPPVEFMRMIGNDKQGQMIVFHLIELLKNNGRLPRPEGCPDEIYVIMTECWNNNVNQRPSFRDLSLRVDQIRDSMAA

[22] = species: Rattus norvegicus; assay: Activation of NF-kappaB in rat striatal neuronal N548 mutant cells
[23] = molecular target: MAP kinase p38 (Homo sapiens) (UniProt O15264+Q15759+Q16539+P53778); assay: Activation of p38 MAPK in rat striatal neuronal N548 mutant cells
[24] = molecular target: Glycogen synthase kinase-3 alpha (Rattus norvegicus) (UniProt P18265); assay: Activation of GSKalpha in rat striatal neuronal N548 mutant cells
Chain of Glycogen synthase kinase-3 alpha (Rattus norvegicus) (P18265 whole entry): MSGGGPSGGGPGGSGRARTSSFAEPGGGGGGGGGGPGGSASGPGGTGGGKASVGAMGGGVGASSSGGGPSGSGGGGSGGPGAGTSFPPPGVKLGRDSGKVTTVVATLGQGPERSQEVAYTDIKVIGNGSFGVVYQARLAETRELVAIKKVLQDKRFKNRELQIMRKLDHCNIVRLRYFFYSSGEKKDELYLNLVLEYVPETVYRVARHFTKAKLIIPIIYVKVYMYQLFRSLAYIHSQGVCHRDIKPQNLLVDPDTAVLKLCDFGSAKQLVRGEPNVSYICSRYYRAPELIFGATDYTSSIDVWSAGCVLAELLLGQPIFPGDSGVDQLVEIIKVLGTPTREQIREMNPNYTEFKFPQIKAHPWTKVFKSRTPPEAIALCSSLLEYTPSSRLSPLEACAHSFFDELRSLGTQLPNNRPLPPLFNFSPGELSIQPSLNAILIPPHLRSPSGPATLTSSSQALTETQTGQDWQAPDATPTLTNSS

[25] = molecular target: Glycogen synthase kinase-3 beta (Rattus norvegicus) (UniProt P18266); assay: Activation of GSKbeta in rat striatal neuronal N548 mutant cells
Chain of Glycogen synthase kinase-3 beta (Rattus norvegicus) (P18266 whole entry, looked up): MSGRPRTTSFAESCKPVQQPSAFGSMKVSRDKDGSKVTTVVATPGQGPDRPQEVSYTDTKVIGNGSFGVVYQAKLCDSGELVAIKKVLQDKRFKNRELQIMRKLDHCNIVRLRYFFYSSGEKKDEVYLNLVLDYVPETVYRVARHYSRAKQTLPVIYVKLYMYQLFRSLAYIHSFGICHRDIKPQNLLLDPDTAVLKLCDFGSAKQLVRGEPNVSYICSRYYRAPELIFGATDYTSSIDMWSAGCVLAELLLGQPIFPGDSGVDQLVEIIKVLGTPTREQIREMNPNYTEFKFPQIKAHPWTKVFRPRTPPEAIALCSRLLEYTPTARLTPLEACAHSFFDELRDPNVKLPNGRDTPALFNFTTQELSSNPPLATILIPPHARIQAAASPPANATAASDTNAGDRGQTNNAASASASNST

[26] = species: Rattus norvegicus; assay: Activation of ERK in rat striatal neuronal N548 mutant cells after 8 hrs by Western blotting; procedure, shortened: as §1
[27] = species: Rattus norvegicus; assay: Activation of AKT in rat striatal neuronal N548 mutant cells after 8 hrs by Western blotting; procedure, shortened: as §1
[28] = species: Rattus norvegicus; assay: Activation of ERK in rat striatal neuronal N548 mutant cells at 50 uM by Western blotting; procedure, shortened: as §1
[29] = species: Rattus norvegicus; assay: Activation of AKT in DNA-deficient rat striatal neuronal N548 mutant cells at 10 uM after 6 hrs by Western blotting
[30] = species: Rattus norvegicus; assay: Cell death rescue in DNA-deficient rat striatal neuronal N548 mutant cells at 10 uM; assay type: functional

For `CC(C)(C)OC(=O)N[C@@H](CC(=O)O)C(=O)CF`, the Activity [1] was “Active” and the Activity [2] was “Active”.

Molecule `O=[N+]([O-])c1ccc(O)c([N+](=O)[O-])c1` [2,4-DINITROPHENOL] has an EC50 [3] of 1250 µM, a CC50 [4] of 16 mM and an Activity [5] of 1. The EC50 [6] was 200 µM, the TC50 [7] was 2000 µM and the TC50 [8] was 10 mM. The EC50 [9] was 700 µM.

For `C=C(C)[C@H]1Cc2c(ccc3c2O[C@@H]2COc4cc(OC)c(OC)cc4[C@@H]2C3=O)O1` [ROTENONE], the Activity [10] was “inactive”, the Activity [11] was “inactive” and the EC50 [3] was 10 µM. The CC50 [4] was 0.04 mM, the Activity [12] was “Active” and the Activity [13] was “Active”. The Activity [14] was < 1%, the EC50 [6] was 0.5 µM and the EC50 ([7]; Caenorhabditis elegans) was 2000 nM. For the same molecule, the TC50 [7] was 16 µM, the TC50 [8] was 0.05 mM and the EC50 [9] was 2 µM. The Activity [15] was “Active”, the Activity [16] was “Active” and the Activity [17] was “Active”. For the same molecule, the Activity [18] was “inactive”, the Activity [19] was “Active” and the Activity [20] was “Active”. For the same molecule, the Activity [21] was “inactive”, the Activity [22] was “inactive” and the Activity [23] was “inactive”. The Activity [24] was “inactive”, the Activity [25] was “inactive” and the Activity [26] was “Dose-dependent effect”. For the same molecule, the Activity [27] was “Dose-dependent effect”, the Activity [28] was “Active” and the Activity [1] was “Active”. For the same molecule, the Activity [29] was “Active” and the Activity [30] was “Active”.

In the case of `[F-].[Na+]` [SODIUM FLUORIDE], the CC50 [4] is reported as 10 mM, the Activity [5] is reported as 0.6 and the EC50 [6] is reported as 2000 µM.
